Assay results reported in article PMC6355468 (Journal of Pharmaceutical Analysis, 2018).
Read-outs that look alike come from different tables or passages of the source.

Legend:
[1] = format: physicochemical, rat
[2] = Rat pharmacokinetic study of DZ2002; format: in vivo, Sprague-Dawley rats
Outline: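 Sprague-Dawley rats (230–280 g), four groups of 3 male + 3 female. Single tail-vein bolus of 5 mg/kg (normal saline), or single gavage doses of 5, 10 or 25 mg/kg. Blood (~100 μL) drawn at 0, 5, 15, 30 min and 1, 2, 4, 6, 8, 11, 24 h into heparinized tubes holding 400 μL methanol with 500 nM internal standard, then centrifuged. Parent and acid metabolite measured by LC-MS/MS. Non-compartmental analysis; F from dose-normalized po/iv AUC0–∞, either parent alone or parent plus acid.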

[3] = system: rat blood carboxylesterases; format: in vitro ADME; conditions: up to 30 min
Outline: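 Fresh rat blood (200 μL) mixed first with 400 μL methanol, then test compound added. Incubated at 23 °C for 0, 2, 5, 10, 15 and 30 min in triplicate, then centrifuged. Supernatants analysed by LC-MS/MS (Synergi Fusion-RP column, water/methanol ammonium formate–formic acid gradient) for the acid metabolite.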

[4] = both, Sprague-Dawley, rat, blood, po
[5] = female, Sprague-Dawley, rat, blood, iv, 5 mg/kg
[6] = female, Sprague-Dawley, rat, blood, po, 5 mg/kg
[7] = female, Sprague-Dawley, rat, blood, po, 10 mg/kg
[8] = female, Sprague-Dawley, rat, blood, po, 25 mg/kg
[9] = male, Sprague-Dawley, rat, blood, iv, 5 mg/kg
[10] = male, Sprague-Dawley, rat, blood, po, 5 mg/kg
[11] = male, Sprague-Dawley, rat, blood, po, 10 mg/kg
[12] = male, Sprague-Dawley, rat, blood, po, 25 mg/kg
[13] = rats, intravenous DZ2002 at 5 mg/kg
[14] = after three cycles of freeze and thaw of −70 °C↔23 °C, 80 nM
[15] = after three cycles of freeze and thaw of −70 °C↔23 °C, 8000 nM
[16] = in rat blood at 23 °C for 4 h, 80 nM
[17] = in rat blood at 23 °C for 4 h, 8000 nM
[18] = in rat blood at −70 °C for 60 days, 80 nM
[19] = in rat blood at −70 °C for 60 days, 8000 nM
[20] = in supernatant of methanol-treated rat blood at 10 °C for 24 h, 80 nM
[21] = in supernatant of methanol-treated rat blood at 10 °C for 24 h, 8000 nM

With “3-(6-amino-9H-purin-9-yl)-2,2-diethylpropanoic acid [Internal standard, reference compound]” the “Stability, response (%Control)” value ([1]; after three cycles of freeze and thaw of −70 °C↔23 °C, 500 nM) was “(98.4) %Control”, the “Stability, response (%Control)” value ([1]; in rat blood at 23 °C for 4 h, 500 nM) was “(108) %Control” and the “Stability, response (%Control)” value ([1]; in rat blood at −70 °C for 60 days, 500 nM) was “(104) %Control”. The “Stability, response (%Control)” value ([1]; in stock solutions at −70 °C for 6 months, internal standard (500 nM)) was “(97.9) %Control” and the “Stability, response (%Control)” value ([1]; in supernatant of methanol-treated rat blood at 10 °C for 24 h, 500 nM) was “(106) %Control”.
For COC(=O)[C@@H](O)CCn1cnc2c(N)ncnc21 [DZ2002, Methyl (S)-4-(6-amino-9H-purin-9-yl)-2-hydroxybutanoate], the bioavailability [2, 4] was 90 to 159%, the half-life [2, 4] was 18 to 54 min and the “F1 (oral bioavailability, from AUC of DZ2002)” value ([2]; female rat, oral DZ2002 at 5 mg/kg vs iv 5 mg/kg) was 145 ± 27%. For the same molecule, the “F1 (oral bioavailability, from AUC of DZ2002)” value ([2]; female rat, oral DZ2002 at 10 mg/kg vs iv 5 mg/kg) was 90 ± 27%, the “F1 (oral bioavailability, from AUC of DZ2002)” value ([2]; female rat, oral DZ2002 at 25 mg/kg vs iv 5 mg/kg) was 118 ± 41% and the AUC(0-inf) [2, 5] was 0.68 ± 0.396 µM·h. The AUC(0-t) [2, 5] was 0.66 ± 0.376 µM·h, the MRT [2, 5] was 9 ± 3.6 min and the Vd [2, 5] was 4.59 ± 0.96 L/kg. The clearance [2, 5] was 590 mL/min/kg, the concentration at 5 min [2, 5] was 3.03 ± 1.45 µM and the half-life [2, 5] was 9 ± 6.6 min. It also gave an AUC(0-inf) [2, 6] of 0.985 ± 0.184 µM·h, an AUC(0-t) [2, 6] of 0.963 ± 0.182 µM·h and a Cmax [2, 6] of 2.72 ± 0.418 µM. The MRT [2, 6] was 25.8 ± 6.6 min, the Tmax [2, 6] was 4.8 min and the half-life [2, 6] was 18.6 ± 7.2 min. For the same molecule, the AUC(0-inf) [2, 7] was 1.23 ± 0.348 µM·h, the AUC(0-t) [2, 7] was 1.18 ± 0.366 µM·h and the Cmax [2, 7] was 2.13 ± 0.742 µM. For the same molecule, the MRT [2, 7] was 44.4 ± 9.6 min, the Tmax [2, 7] was 8.4 ± 6 min and the half-life [2, 7] was 32.4 ± 10.8 min. For the same molecule, the AUC(0-inf) [2, 8] was 4.02 ± 1.4 µM·h, the AUC(0-t) [2, 8] was 3.95 ± 1.43 µM·h and the Cmax [2, 8] was 8.49 ± 2.49 µM. For the same molecule, the MRT [2, 8] was 40.2 ± 13.8 min, the Tmax [2, 8] was 4.8 min and the half-life [2, 8] was 42.6 ± 25.2 min. The “F1 (oral bioavailability, from AUC of DZ2002)” value ([2]; male rat, oral DZ2002 at 5 mg/kg vs iv 5 mg/kg) was 157 ± 18%, the “F1 (oral bioavailability, from AUC of DZ2002)” value ([2]; male rat, oral DZ2002 at 10 mg/kg vs iv 5 mg/kg) was 146 ± 20% and the “F1 (oral bioavailability, from AUC of DZ2002)” value ([2]; male rat, oral DZ2002 at 25 mg/kg vs iv 5 mg/kg) was 159 ± 48%. For the same molecule, the AUC(0-inf) [2, 9] was 0.504 ± 0.146 µM·h, the AUC(0-t) [2, 9] was 0.495 ± 0.142 µM·h and the MRT [2, 9] was 6.6 ± 1.2 min. For the same molecule, the Vd [2, 9] was 4.5 ± 1.22 L/kg, the clearance [2, 9] was 707 mL/min/kg and the concentration at 5 min [2, 9] was 2.46 ± 0.597 µM. For the same molecule, the half-life [2, 9] was 4.8 ± 0.6 min, the AUC(0-inf) [2, 10] was 0.79 ± 0.092 µM·h and the AUC(0-t) [2, 10] was 0.729 ± 0.052 µM·h. The Cmax [2, 10] was 1.38 ± 0.457 µM, the MRT [2, 10] was 40.2 ± 19.2 min and the Tmax [2, 10] was 11.4 ± 6 min. It also gave a half-life [2, 10] of 27 ± 13.8 min, an AUC(0-inf) [2, 11] of 1.47 ± 0.199 µM·h and an AUC(0-t) [2, 11] of 1.41 ± 0.171 µM·h. The Cmax [2, 11] was 2.36 ± 1.1 µM, the MRT [2, 11] was 49.8 ± 14.4 min and the Tmax [2, 11] was 8.4 ± 6 min. The half-life [2, 11] was 40.8 ± 29.4 min, the AUC(0-inf) [2, 12] was 4 ± 1.21 µM·h and the AUC(0-t) [2, 12] was 3.85 ± 1.15 µM·h. The Cmax [2, 12] was 4.02 ± 0.898 µM, the MRT [2, 12] was 72 ± 22.2 min and the Tmax [2, 12] was 8.4 ± 6 min. For the same molecule, the half-life [2, 12] was 55.8 ± 16.2 min, the “Systemic clearance (CLtot,b) exceeding rat cardiac output (17.8 L/h/kg)” value [2, 13] was “around 2 times” and the “Systemic clearance (CLtot,b) exceeding rat hepatic blood flow rate (3.31 L/h/kg)” value [2, 13] was “around 13 times”. For the same molecule, the “Formation of DZA in methanol-treated rat blood spiked with DZ2002” value ([3]; 400 μL methanol to 50–200 μL rat blood, 23 °C) was “undetected”, the “Stability of DZ2002 in rat blood” value ([3]; freshly collected rat blood, 1000 nM, 23 or 37 °C) was “quickly transformed into its acid metabolite DZA” and the “Stability, response (%Control)” value [1, 14] was “(108) %Control”. The “Stability, response (%Control)” value [1, 15] was “(102) %Control”, the “Stability, response (%Control)” value [1, 16] was “(93.6) %Control” and the “Stability, response (%Control)” value [1, 17] was “(102) %Control”. For the same molecule, the “Stability, response (%Control)” value [1, 18] was “(94.6) %Control”, the “Stability, response (%Control)” value [1, 19] was “(92.4) %Control” and the “Stability, response (%Control)” value [1, 20] was “(108) %Control”. For the same molecule, the “Stability, response (%Control)” value [1, 21] was “(108) %Control”.
In the case of Nc1ncnc2c1ncn2CCC(O)C(=O)O (stereo not shown) [DZA, 4-(6-amino-9H-purin-9-yl)-2-hydroxybutyric acid], the half-life [2, 4] is reported as 78 to 306 min, the AUC(0-inf) [2, 5] is reported as 4.8 ± 0.3 µM·h and the AUC(0-t) [2, 5] is reported as 4.71 ± 0.34 µM·h. For the same molecule, the MRT [2, 5] was 30.6 ± 1.8 min, the concentration at 5 min [2, 5] was 15.5 µM and the half-life [2, 5] was 73.2 ± 26.4 min. For the same molecule, the AUC(0-inf) [2, 6] was 4.36 ± 0.701 µM·h, the AUC(0-t) [2, 6] was 4.27 ± 0.669 µM·h and the Cmax [2, 6] was 6.49 ± 1.04 µM. The MRT [2, 6] was 60.6 ± 5.4 min, the Tmax [2, 6] was 11.4 ± 6 min and the half-life [2, 6] was 124 ± 68.4 min. For the same molecule, the AUC(0-inf) [2, 7] was 7.81 ± 0.846 µM·h, the AUC(0-t) [2, 7] was 7.6 ± 1.03 µM·h and the Cmax [2, 7] was 7.23 ± 1.98 µM. The MRT [2, 7] was 97.8 ± 44.4 min, the Tmax [2, 7] was 16.8 ± 12.6 min and the half-life [2, 7] was 233 ± 225 min. The AUC(0-inf) [2, 8] was 18.4 µM·h, the AUC(0-t) [2, 8] was 17.6 µM·h and the Cmax [2, 8] was 19.8 µM. For the same molecule, the MRT [2, 8] was 177 ± 166 min, the Tmax [2, 8] was 11.4 ± 6 min and the half-life [2, 8] was 305 ± 218 min. For the same molecule, the AUC(0-inf) [2, 9] was 5.03 ± 0.212 µM·h, the AUC(0-t) [2, 9] was 4.94 ± 0.226 µM·h and the MRT [2, 9] was 33.6 ± 16.8 min. The concentration at 5 min [2, 9] was 15.3 µM, the half-life [2, 9] was 96.6 ± 104 min and the AUC(0-inf) [2, 10] was 3.9 ± 0.501 µM·h. The AUC(0-t) [2, 10] was 3.77 ± 0.608 µM·h, the Cmax [2, 10] was 5.23 ± 2.59 µM and the MRT [2, 10] was 74.4 ± 40.8 min. The Tmax [2, 10] was 19.8 ± 8.4 min, the half-life [2, 10] was 79.8 ± 38.4 min and the AUC(0-inf) [2, 11] was 6.81 ± 0.223 µM·h. The AUC(0-t) [2, 11] was 6.71 ± 0.267 µM·h, the Cmax [2, 11] was 7.03 ± 1.05 µM and the MRT [2, 11] was 78.6 ± 11.4 min. The Tmax [2, 11] was 19.8 ± 8.4 min, the half-life [2, 11] was 87.6 ± 13.8 min and the AUC(0-inf) [2, 12] was 18.4 µM·h. The AUC(0-t) [2, 12] was 18.1 µM·h, the Cmax [2, 12] was 16 µM and the MRT [2, 12] was 96 ± 18.6 min. The Tmax [2, 12] was 25.2 ± 8.4 min, the half-life [2, 12] was 167 ± 82.8 min and the “Stability, response (%Control)” value [1, 14] was “(98.1) %Control”. The “Stability, response (%Control)” value [1, 15] was “(89.5) %Control”, the “Stability, response (%Control)” value [1, 16] was “(95.2) %Control” and the “Stability, response (%Control)” value [1, 17] was “(97.5) %Control”. The “Stability, response (%Control)” value [1, 18] was “(108) %Control”, the “Stability, response (%Control)” value [1, 19] was “(112) %Control” and the “Stability, response (%Control)” value [1, 20] was “(106) %Control”. For the same molecule, the “Stability, response (%Control)” value [1, 21] was “(109) %Control”.
